Screens: PubChem, several laboratories
Hits are enriched below; roughly 2.7% of the tested compounds scored in any of these assays.
PG9 Ab binder – PG9 antibody binding by small molecule; TR-FRET gp120-PG9 antibody binding; inhibition, % at 6.7 µM; hit rate 0.43% among 360,000; AID 624416; in the data active means inhibition above about 8.5%
NR2E3 ag-1 – agonists of human NR2E3 nuclear receptor; CHO-S Gal4-NCOR/VP16-NR2E3 two-hybrid, luciferase; inhibition of corepressor binding, % at 3.98 µM; hit rate 0.35% among 360,000; AID 602229;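 active means inhibition above the mean of all tested compounds plus 3 SD, cut at about 70% in these data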;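 further: 0% = DMSO with NR2E3 transfected cells and 100% = cells lacking NR2E3 construct; higher means lower luciferase signal from less NR2E3 corepressor binding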
NR1D1 modulator – Rev-erb alpha (human) modulation; Rev-erbα–FITC-DNA binding, fluorescence polarization, 90 min; activity, % at 10 µM; hit rate 0.79% among 370,000; P20393;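 active means activity above about 14%, limit read from the data; passing the limit was not always enough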;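 further: 0% = DMSO wells with 35 nM protein and 100% = DMSO wells with 750 nM protein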
Target sequence (P20393 whole entry, looked up): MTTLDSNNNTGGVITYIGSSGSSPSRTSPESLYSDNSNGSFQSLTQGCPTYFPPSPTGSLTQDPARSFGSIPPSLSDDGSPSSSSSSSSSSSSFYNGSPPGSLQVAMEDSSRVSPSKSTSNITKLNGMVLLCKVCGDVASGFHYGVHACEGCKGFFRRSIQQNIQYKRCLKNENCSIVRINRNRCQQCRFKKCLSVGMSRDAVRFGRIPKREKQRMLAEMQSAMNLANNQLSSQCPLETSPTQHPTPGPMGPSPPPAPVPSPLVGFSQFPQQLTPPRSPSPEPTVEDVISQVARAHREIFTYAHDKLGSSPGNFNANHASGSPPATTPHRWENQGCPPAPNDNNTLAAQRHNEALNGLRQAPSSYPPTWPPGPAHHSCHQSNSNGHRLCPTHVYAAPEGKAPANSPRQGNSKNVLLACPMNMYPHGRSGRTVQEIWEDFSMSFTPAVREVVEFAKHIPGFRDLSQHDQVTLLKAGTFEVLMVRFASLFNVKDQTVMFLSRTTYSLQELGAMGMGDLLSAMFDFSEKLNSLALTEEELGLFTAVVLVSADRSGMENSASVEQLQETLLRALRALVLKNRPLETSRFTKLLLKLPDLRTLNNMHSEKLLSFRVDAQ
MC4R ag barr – activates human MC4R beta-arrestin recruitment; AID 540308; hit rate 0.98% among 360,000; U2OS MC4R beta-arrestin complementation, luminescence; percent of melanotan II response, DMSO zero; P32245; activation, % at 8.9 µM;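 active means activation above a per-plate cutoff, the mean activation of sample wells on that plate plus 3 SD, cut at about 8% in these data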
NR2E3 ag-2 – agonists of human nuclear receptor NR2E3. Q9Y5X4. GST-NR2E3/biotin-RetCOR TR-FRET, 1536-well. inhibition of corepressor binding, % at 4.78 µM. hit rate 0.12% among 320,000;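 active means percent inhibition above the cutoff of mean plus 3 SD of all tested compounds, set per screening campaign, cut at about 20% in these data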;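 further: 0% = DMSO wells and 100% = biotin wells as full block of FRET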
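Test system: GST-NR2E3 and biotin-RetCOR proteins | Quantity: 1.35 nM GST-tagged NR2E3 final | Medium: Tris pH 7.5 | Also added: 7 nM biotin-RetCOR | Dosing: Compound at 4.8 µM, single dose | Timing: 5 h at 4 °C | Detection: Time-resolved FRET | Read-out basis: Percent inhibition | Benchmarks: Biotin wells as high control, 0.6% DMSO wells as low control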
MC4R antag cAMP – blocks human MC4R cAMP signaling. P32245. MC4R-expressing cells, MTII-stimulated cAMP, LANCE TR-FRET. inhibition, % at 6.5 µM. hit rate 0.48% among 360,000. AID 540295;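 active means inhibition above its plate's cutoff, the mean of tested wells on that plate plus 3 SD, cut at about 29% in these data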;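 further: 0% = Melanotan II alone and 100% = Melanotan II plus saturating MCL0020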
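Assay system: human MC4R-expressing U2OS cells; reagent: Melanotan II stimulation of cells; dosing: 6.5 µM single dose; timing: compound 30 min, challenge 1 h, detection 1 h; signal: TR-FRET cAMP assay; replicates: one well per compound, no replicates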
Rev-erbA confirm – Rev-erb alpha (human) modulation, hit confirmation; activation, % at 25 µM; hit rate 61% among 3,000; shares compounds with NR1D1 modulator; AID 1259319; Rev-erb alpha FITC-DNA binding, fluorescence polarization, 90 min;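 active means activation at or above a set limit, or at least 3 SD above the negative control mean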;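 further: 0% = 35 nM protein with DMSO and 100% = 750 nM protein high control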
RORg DNA counter – counter-screen for Rev-erb alpha modulators: RORgamma DNA binding. hit rate 8% among 910. IC50, µM. shares compounds with NR1D1 modulator. purified RORgamma protein-FITC-DNA binding, fluorescence polarization. AID 1259320;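 active means Compounds whose fitted half-maximal concentration for disrupting protein-DNA binding is below 10 micromolar; the record names Rev-erb in its text, so the target is in doubt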
Numbers without * were called inactive; i = inactive; · = no result shown.

SMILES | PG9 Ab binder | NR2E3 ag-1 | NR1D1 modulator | MC4R ag barr | NR2E3 ag-2 | MC4R antag cAMP | Rev-erbA confirm | others
CCCC1Cc2c(sc(NC(=S)NC(=O)c3ccccc3)c2C#N)CO1 (centres undefined) | · | · | · | · | -2 | · | ·
COC(=O)c1c(-c2cccnc2)csc1NC(=O)c1ccc2c(c1)OCO2 | -22 | -127 | 20* | 5 | 0 | 9 | -8
Cc1cc(NC(=O)c2c(Cl)cccc2Cl)no1 | -1 | -6 | -7 | -2 | -2 | -1 | ·
CC(C)(C)OC(=O)NCc1ccc(NC(=O)c2nc[nH]c2C(=O)Nc2cc(Br)ccc2F)cc1 | 0 | 18 | 2 | · | · | · | ·
CC1CCN(S(=O)(=O)c2ccc3c(c2)c(=O)c(C(=O)NCc2cccs2)cn3C)CC1 | 0 | 5 | 29* | -1 | 2 | 6 | 10
Cc1ccccc1C(=O)N(C)[C@H]1C[C@H]2c3[nH]c4c(-c5ccccc5)cccc4c3CCN2C(=O)[C@H]1[C@H](C)O | 1 | · | 13* | · | · | · | 2
Cc1nc(N(C)C2CCCCC2)c2nnn(Cc3ccc(F)cc3)c2n1 | -1 | -6 | 31* | 2 | · | 13 | -6
COc1ccc(-c2ccc(C#N)c(SCC(=O)Nc3sc4c(c3C#N)CCC4)n2)cc1 | 0 | -30 | 34* | -2 | 4 | 11 | 14
O=C(NCC1CCCN1S(=O)(=O)c1cccs1)c1ccc(F)c(F)c1 (centres undefined) | 0 | -17 | -6 | -4 | 4 | 0 | ·
Cc1ccc(S(=O)(=O)NC(=O)c2cc(C)n(CC(c3ccccc3)N(C)C)c2C)cc1 (centres undefined) | 0 | -9 | -1 | -2 | 3 | 1 | ·
Cc1cc(C)c2c(n1)nn1c(N3CCN(c4ccccc4)CC3)cc(C)nc21 | 7 | -2 | 40* | 8 | 0 | -2 | 26*
O=C(Nc1ccc(F)cc1)c1oc2ccccc2c1NC(=O)C1CCCC1 | · | -13 | 26* | 5 | -2 | 5 | 1
CC1(Cc2ccccc2OC(F)(F)F)C(=O)Nc2ccc(OC(F)(F)F)cc21 (centres undefined) | 0 | -17 | 73* | 6 | · | 8 | 94* | RORg DNA counter=>40
COC(=O)CSc1nc(N)c(C#N)c(-c2ccc(O)cc2)c1C#N | -1 | -46 | -5 | -2 | -2 | -33 | ·
O=C(NC(c1ccccc1)c1cnccn1)C1CCN(CCOc2ccc(Cl)cc2Cl)CC1 (centres undefined) | -2 | 38 | 5 | 1 | · | 0 | ·
O=C(Cn1c(=S)[nH]c2ccccc2c1=O)NCCc1ccccc1 | 5 | -16 | 31* | -2 | 0 | 12 | 31* | RORg DNA counter=>40
CN(C(=O)COC(=O)c1cc(-c2ccc(Cl)s2)nc2ccccc12)C1CCS(=O)(=O)C1 (centres undefined) | -1 | 1 | 51* | -3 | -2 | 7 | 13
CCOC(=O)C1CCCN(C(=O)CSc2ccc(NC(C)=O)cc2)C1 (centres undefined) | -1 | -2 | 0 | -2 | -1 | 18 | ·
COC(=O)c1ccc(COc2ccc3c4c(c(=O)oc3c2)CCC4)o1 | 1 | -55 | 34* | -1 | 1 | 7 | 1
O=C(NC1CCCC1)c1cc2nc(-c3ccccc3)cc(-c3ccccc3)n2n1 | -1 | -15 | 1 | -1 | 2 | 11 | ·
CN(C)C=Nc1nc2c(Br)ccc(Br)c2cc1C(=O)NCC(C)(C)C | · | · | 23* | · | · | · | 40* | RORg DNA counter=>40
O=C1OC(c2ccccc2)(c2ccccc2)c2ccsc21 | -2 | -14 | 23* | -1 | · | 11 | 20*
C=CCN1C(=O)c2cccc3c(N4CCCCC4)ccc(c23)C1=O | 1 | -7 | 19* | 1 | 3 | 24 | 24*
CC(C)c1ccc(-n2nnnc2SCc2nc(N)nc(N)n2)cc1 | 2 | 10 | -2 | 0 | · | 3 | ·
CCN(CC(=O)NCc1ccc(Cl)cc1)C(=O)c1cnc(Cl)c(Cl)c1 | 0 | 0 | 0 | -1 | 3 | 11 | ·
SMILES | PG9 Ab binder | NR2E3 ag-1 | NR1D1 modulator | MC4R ag barr | NR2E3 ag-2 | MC4R antag cAMP | Rev-erbA confirm | others
CC(=O)Nc1nc(-c2ccccc2)c(-c2ccccc2)o1 | -2 | -3 | -3 | -3 | 0 | -2 | ·
COc1ccccc1N=Nc1c(C)[nH]n(-c2ccccc2)c1=O | -1 | -1 | 1 | -3 | -3 | -2 | ·
Cc1ccc(-c2cc(C(=O)NCc3cnn(C)c3C)c3cc(Br)ccc3n2)cc1 | -8 | -28 | 32* | 7 | -250 | 7 | 11
Cc1cc(NC(=O)CC(C)(C)C)nc2c1c(=O)oc1ccccc12 | 0 | 4 | 38* | 3 | 1 | 14 | 8
CCN(CC)c1ccc(/C=C(/C#N)c2nc3ccccc3[nH]2)c(OC(C)C)c1 | -1 | -31 | 39* | -2 | 2 | 6 | 46* | RORg DNA counter=>40
Cn1c(C(=O)NC2CCCCCC2)cc2c(=O)n(C)c3ccccc3c21 | 0 | -11 | 48* | 0 | 5 | 2 | 26*
CCOC(=O)c1c(NC(=O)C2CCCN(S(=O)(=O)c3ccccc3)C2)sc2c1CCCC2 (centres undefined) | 3 | -4 | 24* | -1 | -3 | 7 | 103* | RORg DNA counter=>40
Cc1ccc(Cc2c(-c3ccc(C#N)cc3)nc3ccc(Br)cn23)cc1 | 6 | -73 | 29* | 1 | · | -5 | 6
CCN(c1cccc(C)c1)S(=O)(=O)c1cc2c3c(c1)CCC(=O)N3CCC2 | -2 | 11 | 53* | 0 | -2 | 0 | 62* | RORg DNA counter=>40
COc1ccc(Cl)cc1C(=O)Nc1ccc(Br)c(C)n1 | -3 | -13 | 28* | 0 | 2 | 6 | 4
CCCCNC(=O)CCCn1c(=S)[nH]c2cc3c(cc2c1=O)OCO3 | 0 | -19 | -4 | 0 | -3 | 9 | ·
CCOC(=O)C1=CCN(S(=O)(=O)c2cccc(Cl)c2)C1c1cccc(C)c1 (centres undefined) | -1 | -14 | 18* | · | · | · | 4
O=C(OCCN1CCCCC1)c1ccc(Cl)cc1 | 3 | 17 | 1 | -2 | -1 | -2 | ·
COc1ccccc1CN1CC(C(=O)NCc2nc3ccccc3n2C)CCC1=O (centres undefined) | -1 | -23 | 4 | 0 | · | 5 | ·
Cc1ccc(S(=O)(=O)Nc2ccc3nc(N)sc3c2)cc1 | -1 | 25 | -1 | 0 | -3 | 5 | ·
